These results are taken from ChEMBL document CHEMBL4831507, “Development of FABP4/5 inhibitors with potential therapeutic effect on type 2 Diabetes Mellitus” (Eur J Med Chem, 2021).

The target in data set [1] is T1, Fatty acid-binding protein, adipocyte (Homo sapiens, UniProt P15090). The experiment in a line: Displacement of 1,8-ANS from FABP4 (unknown origin) at 25 uM incubated for 3 mins by fluorescence based analysis relative to control. Put shortly: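 Single-concentration percent inhibition in the 1,8-ANS displacement assay with FABP4. Compound incubated with protein and probe in phosphate buffer for 3 min at room temperature; fluorescence read at ex 370/em 470 nm.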
Target sequence in this assay (P15090 2-132 limits assumed): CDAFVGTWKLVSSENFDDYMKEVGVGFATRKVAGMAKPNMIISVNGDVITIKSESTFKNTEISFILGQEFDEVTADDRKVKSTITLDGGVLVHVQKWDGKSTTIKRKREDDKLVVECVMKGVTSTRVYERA

Data set [2] can be described thus: Metabolic stability in mouse liver microsomes assessed as half life at 0.1 uM preincubated for 10 mins followed by NADPH addition and measured for 60 mins by LC-MS/MS analysis. The note with it: time 70 min. In kind it is ADME, Microsome. A digest of the protocol: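 Mouse liver microsomes 0.33 mg/mL in 0.1 M Tris pH 7.4 with 5 mM MgCl₂, 0.01% DMSO and 0.005% BSA. Compound final […]. Preincubated 10 min at 37 °C; reaction started with 1 mM NADPH. Samples at 0, 7, 17, 30 and 60 min quenched with cold methanol, then analysed by LC-MS/MS.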

For data set [3], the system named is 3T3-L1. The experiment in a line: Anti-lipolytic activity in mouse 3T3-L1 cells assessed as inhibition of forskolin-stimulated glycerol release at 80 uM preincubated for 24 hrs followed by forskolin stimulation for 1 hr. Format: functional, cell-based. The note with it: time 25.0 hrs.
The target of data set [4] is Fatty acid-binding protein 5 (Homo sapiens, UniProt Q01469). The data set can be described thus: Displacement of 1,8-ANS from FABP5 (unknown origin) incubated for 3 mins by fluorescence based analysis.
Fatty acid-binding protein 5, sequence (Q01469 whole entry): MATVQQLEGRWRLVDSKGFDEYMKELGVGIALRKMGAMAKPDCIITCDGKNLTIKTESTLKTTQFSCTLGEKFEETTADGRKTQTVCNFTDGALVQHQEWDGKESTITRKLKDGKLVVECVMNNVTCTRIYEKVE
The target of data set [5] is T1, Fatty acid-binding protein, adipocyte. The data set can be described thus: Displacement of 1,8-ANS from FABP4 (unknown origin) incubated for 3 mins by fluorescence based analysis. A digest of the protocol:
(§1)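 1,8-ANS displacement using purified recombinant FABP3, FABP4 or FABP5. Compound incubated with protein and 1,8-ANS in phosphate buffer for 3 min at room temperature. Fluorescence read at ex 370/em 470 nm. IC50 by nonlinear regression, mean ± SD of three independent experiments.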
Target sequence in this assay (P15090 whole entry): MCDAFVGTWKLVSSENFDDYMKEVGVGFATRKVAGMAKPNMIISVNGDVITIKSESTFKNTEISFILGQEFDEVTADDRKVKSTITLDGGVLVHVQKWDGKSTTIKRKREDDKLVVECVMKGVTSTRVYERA

For data set [6], the species on record is Homo sapiens. The data set can be described thus: Selectivity ratio of IC50 for FABP3 (unknown origin) to IC50 for FABP4 (unknown origin). Put shortly:
as §1

Data set [7] has as its target Fatty acid-binding protein, heart (Homo sapiens, UniProt P05413). The data set can be described thus: Displacement of 1,8-ANS from FABP3 (unknown origin) incubated for 3 mins by fluorescence based analysis. A digest of the protocol:
as §1

The species named for data set [8] is Homo sapiens. The experiment in a line: Selectivity ratio of IC50 for FABP3 (unknown origin) to IC50 for FABP5 (unknown origin). A digest of the protocol: as §1
Data set [9] deals with 3T3-L1. The experiment in a line: Cytotoxicity against mouse 3T3-L1 cells assessed as reduction in cell viability at 100 uM incubated for 24 hrs by CCK8 assay. Particulars: 3t3-l1, 24 h. Format: cell-based.

The source made the active and inactive calls. No cut-off for these calls is given here.

Fatty acid-binding protein, heart, sequence (P05413 whole entry): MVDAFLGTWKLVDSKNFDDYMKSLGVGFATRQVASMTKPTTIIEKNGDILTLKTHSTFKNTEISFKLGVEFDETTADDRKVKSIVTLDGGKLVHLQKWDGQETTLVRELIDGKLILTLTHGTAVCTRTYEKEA

In [1], `COc1c(-c2ccc(F)cc2C)cc(S(=O)(=O)Nc2ccc(F)c(C(=O)O)c2)c2ccccc12` showed an inhibition of 95%. For the same compound, the half-life at 0.1 µM in [2] is 102 min. Moreover, in data set [3], the result was inactive. The IC50 in [4] came to 8.97 µM; in data set [5], 2.63 µM.

`COc1c(-c2cc(Cl)ccc2Cl)cc(S(=O)(=O)Nc2ccc(F)c(CC(=O)O)c2)c2ccccc12`: the inhibition in [1] came out at 52%.

In [1], `O=C(O)c1cc(NS(=O)(=O)c2ccc(-c3ccccc3OC(F)(F)F)c3ccccc23)ccc1F` registered an inhibition of 74%. Besides, the results for the concentration for half-maximal inhibition (IC50) in data set [4] and in data set [5] were 8.2 µM and 12.5 µM, respectively.

`COc1c(-c2ccccc2C(F)(F)F)cc(S(=O)(=O)Nc2ccc(F)c(CC(=O)O)c2)c2ccccc12`: in data set [1], the inhibition amounted to 56%. For the same compound, the half-inhibitory concentration (IC50) in [4] was 7.72 µM.

Consider `Cc1c(Cl)cccc1OCc1[nH]c2nc(-c3ccccc3)nn2c(=O)c1C`, for which the inhibition in [1] is 97%. The Ratio IC50 in data set [6] is 0.31; in [8] it was 0.08. For the same compound, the 50% inhibitory concentration (IC50) in [7] amounted to 1.95 µM; in data set [5], 6.34 µM.

Regarding `COc1c(-c2ccccc2O)cc(S(=O)(=O)Nc2ccc(F)c(CC(=O)O)c2)c2ccccc12`, the inhibition in data set [1] worked out at 86%. The 50% inhibitory concentration (IC50) in [5] was 8.03 µM.

`O=C(O)c1cc(NS(=O)(=O)c2ccc(-c3ccccc3)c3ccccc23)ccc1F` gave an inhibition in [1] of 82%. Further, in [5], the half-inhibitory concentration (IC50) turned out to be 4.84 µM.

Compound `COc1c(-c2ccc(F)cc2F)cc(S(=O)(=O)Nc2ccc(F)c(CC(=O)O)c2)c2ccccc12` returned an inhibition in data set [1] of 96%. This compound showed an IC50 in [5] of 3.14 µM.

The compound `O=C(O)c1cc(NS(=O)(=O)c2ccc(-c3ccc(C(F)(F)F)cc3)c3ccccc23)ccc1F` gave an inhibition in data set [1] of 40%.

Take `O=C(O)c1cc(NS(=O)(=O)c2ccc(-c3ccc(F)cc3F)c3ccccc23)ccc1F`: the Activity entry in data set [9] is listed as “Non-Toxic”. In data set [1], this compound had an inhibition of 85%. In data set [5], the 50% inhibitory concentration (IC50) was 4.7 µM.

As for `COc1c(-c2cccc(Cl)c2F)cc(S(=O)(=O)Nc2ccc(F)c(CC(=O)O)c2)c2ccccc12`, the inhibition in data set [1] turned out to be 84%. In addition, the concentration for half-maximal inhibition (IC50) in [5] stood at 6.45 µM.

On to `O=C(O)c1cc(NS(=O)(=O)c2ccc(OCCC3CCCCC3)c3ccccc23)ccc1F`, for which the half-life at 0.1 µM in [2] was 23.5 min.

With `COc1c(-c2ccc(F)cc2Cl)cc(S(=O)(=O)Nc2ccc(F)c(CC(=O)O)c2)c2ccccc12`, the Activity result in data set [9] was “Non-Toxic”. In addition, the inhibition in [1] is 90%. Further, the values for the half-inhibitory concentration (IC50) in data set [4] and in data set [5] were 6.08 µM and 4.77 µM, respectively.

`O=C(O)c1cc(NS(=O)(=O)c2ccc(-c3ccncc3)c3ccccc23)ccc1F` registered an inhibition in data set [1] of 52%.

`COc1c(-c2ccccc2Cl)cc(S(=O)(=O)Nc2ccc(F)c(CC(=O)O)c2)c2ccccc12`: the Activity entry in [9] is “Non-Toxic”. Further, the inhibition in data set [1] came out at 77%. In addition, in [2], the half-life at 0.1 µM turned out to be 43.1 min. The result in [3] was Active. Also, the IC50 is 7.57 µM in [4] and 8.02 µM in [5].

Compound `CCc1ccccc1-c1cc(S(=O)(=O)Nc2ccc(F)c(CC(=O)O)c2)c2ccccc2c1OC` registered an inhibition in [1] of 63%. The values for the half-inhibitory concentration (IC50) in data set [4] and in [5] were 3.2 µM and 14.3 µM, respectively.

`COc1c(-c2ccc(F)cc2)cc(S(=O)(=O)Nc2ccc(F)c(CC(=O)O)c2)c2ccccc12` displayed an inhibition in [1] of 95%. The compound also had a concentration for half-maximal inhibition (IC50) in [5] of 4.71 µM.

In data set [1], `COc1c(-c2ccccc2F)cc(S(=O)(=O)Nc2ccc(F)c(CC(=O)O)c2)c2ccccc12` returned an inhibition of 87%. In [5], this compound gave a half-maximal inhibitory concentration (IC50) of 5.25 µM.

`O=C(O)c1cc(NS(=O)(=O)c2ccc(-c3ccc(O)cc3)c3ccccc23)ccc1F` had an inhibition in data set [1] of 73%. This compound also returned a 50% inhibitory concentration (IC50) in [5] of 8.24 µM.

In turn, `COc1c(-c2ccccc2C)cc(S(=O)(=O)Nc2ccc(F)c(CC(=O)O)c2)c2ccccc12` yielded an inhibition in [1] of 80%. Further, the IC50 in [4] is 7.72 µM; in [5], 5.16 µM.

Consider `CC(C)c1ccccc1-c1ccc(S(=O)(=O)Nc2ccc(F)c(C(=O)O)c2)c2ccccc12`, for which the inhibition in data set [1] is 74%. In addition, the IC50 was found to be 16.8 µM in data set [4] and 11.9 µM in data set [5].

As for `Cc1cc(F)ccc1-c1ccc(S(=O)(=O)Nc2ccc(F)c(C(=O)O)c2)c2ccccc12`, the Activity result in data set [9] is listed as “Non-Toxic”. The inhibition in [1] was determined as 85%. For the same compound, in [2], the half-life at 0.1 µM stood at 88.4 min. Besides, the result in data set [3] was Active. Further, the concentration for half-maximal inhibition (IC50) in data set [5] was determined as 5 µM.

`O=C(O)c1cc(NS(=O)(=O)c2ccc(-c3ccc(F)cc3)c3ccccc23)ccc1F` displayed an inhibition in data set [1] of 80%. In [5], this compound showed a concentration for half-maximal inhibition (IC50) of 7.68 µM.

Regarding `COc1c(-c2ccc(F)c(Cl)c2)cc(S(=O)(=O)Nc2ccc(F)c(CC(=O)O)c2)c2ccccc12`, in data set [1], the inhibition is 88%. The 50% inhibitory concentration (IC50) in [5] was found to be 5 µM.

On to `COc1c(-c2ccccc2C(C)C)cc(S(=O)(=O)Nc2ccc(F)c(CC(=O)O)c2)c2ccccc12`, for which the Activity result in data set [9] was “Non-Toxic”. Moreover, the inhibition in [1] worked out at 50%. In [2], the half-life at 0.1 µM worked out at 15.1 min. Further, the result in data set [3] was Active. The IC50 in data set [4] is 2.9 µM.

For `O=C(O)c1cc(NS(=O)(=O)c2ccc(-c3ccc(F)c(Cl)c3)c3ccccc23)ccc1F`, the Activity entry in data set [9] was “Non-Toxic”. Moreover, the inhibition in [1] worked out at 78%. Also, the Ratio IC50 in data set [6] was 13.1; in [8], 16.3. The results for the half-maximal inhibitory concentration (IC50) in data set [7], in data set [4] and in data set [5] were 103 µM, 6.33 µM and 7.84 µM, respectively.

`Cc1noc(C)c1-c1ccc(S(=O)(=O)Nc2ccc(F)c(C(=O)O)c2)c2ccccc12` registered an inhibition in [1] of 61%.
